# Paper PMC7449315 (Journal for Immunotherapy of Cancer, 2020)
# Several values for one entry are separate records, joined by “and”; a condition that tells them apart may be missing. Identical values can stand only once. Marks after values point to notes of the source that are not given here.
# How the values were obtained:
# [1] = phase I trial: plasma pharmacokinetics; type: in vivo, human
# Summary of the method: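 Patients were dosed orally twice daily. Blood was sampled on cycle 1 days 1 and 15 (predose and 0.5, 1, 2, 3, 4, 6 and 8 h postdose), on day 8 (predose), and on cycle 2 day 1 (predose and 2 h). Plasma drug levels were measured by LC-MS/MS. Non-compartmental analysis gave Cmax, tmax and AUC0–8, dose-normalized values, predose concentrations and day 15/day 1 accumulation. Dose proportionality was tested with a power model.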
# [2] = biological target: IDO1 (Homo sapiens, UniProt P14902); test: IDO1 activity in ex vivo LPS-stimulated whole blood from M4112-treated patients
# [3] = 100 to 600 mg two times per day, day 15
# [4] = Cycle 1, day 1, 100 mg two times per day, n=3, geometric mean (CV%)
# [5] = Cycle 1, day 1, 200 mg two times per day, n=3, geometric mean (CV%)
# [6] = Cycle 1, day 1, 400 mg two times per day, n=3, geometric mean (CV%)
# [7] = Cycle 1, day 1, 600 mg two times per day, n=3, geometric mean (CV%)
# [8] = Cycle 1, day 1, 800 mg two times per day, n=3, geometric mean (CV%)
# [9] = Cycle 1, day 8, 100 mg two times per day, n=3, geometric mean (CV%)
# [10] = Cycle 1, day 8, 200 mg two times per day, n=3, geometric mean (CV%)
# [11] = Cycle 1, day 8, 400 mg two times per day, n=3, geometric mean (CV%)
# [12] = Cycle 1, day 8, 600 mg two times per day, n=3, geometric mean (CV%)
# [13] = Cycle 1, day 8, 800 mg two times per day, n=3, geometric mean (CV%)
# [14] = Cycle 1, day 15, 100 mg two times per day, n=3, geometric mean (CV%)
# [15] = Cycle 1, day 15, 200 mg two times per day, n=3, geometric mean (CV%)
# [16] = Cycle 1, day 15, 400 mg two times per day, n=3, geometric mean (CV%)
# [17] = Cycle 1, day 15, 600 mg two times per day, n=3, geometric mean (CV%)
# [18] = Cycle 1, day 15, 800 mg two times per day, n=1, individual value
# [19] = Cycle 2, day 1, 100 mg two times per day, n=3, geometric mean (CV%)
# [20] = Cycle 2, day 1, 200 mg two times per day, n=2, individual values
# [21] = Cycle 2, day 1, 400 mg two times per day, n=3, geometric mean (CV%)
# [22] = Cycle 2, day 1, 600 mg two times per day, n=2, individual values
# [23] = Cycle 2, day 1, 800 mg two times per day, n=1, individual value
# Chain of IDO1 (P14902 whole entry): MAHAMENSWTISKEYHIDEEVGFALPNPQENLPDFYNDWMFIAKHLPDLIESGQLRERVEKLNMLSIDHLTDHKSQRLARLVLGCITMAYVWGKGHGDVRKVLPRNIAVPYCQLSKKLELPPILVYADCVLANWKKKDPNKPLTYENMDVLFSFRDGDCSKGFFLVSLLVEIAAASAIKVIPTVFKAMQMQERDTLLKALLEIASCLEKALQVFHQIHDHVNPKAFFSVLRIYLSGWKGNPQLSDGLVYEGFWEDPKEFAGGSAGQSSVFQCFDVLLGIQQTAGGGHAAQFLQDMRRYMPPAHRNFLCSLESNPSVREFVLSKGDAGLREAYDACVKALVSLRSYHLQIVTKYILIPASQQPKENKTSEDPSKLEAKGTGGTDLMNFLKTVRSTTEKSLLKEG
smiles,measurement,setting,value
NS(=O)(=O)[C@H]1CC[C@](F)(CC[C@H]2c3ccccc3-c3cncn32)CC1 [M4112],increase of mean exposure with dose,[1]; [3],greater than dose-proportional
same,slope estimate of dose proportionality (power model),[1]; [3],1.46–1.67
same,accumulation / autoinduction following two times per day dosing,[1]; 100–600 mg dose range,no appreciable accumulation or evidence of autoinduction
same,AUC0–8,[1]; [4],3550 (14.4) ngxh/mL
same,AUC0–8/dose,[1]; [4],35.5 (14.4) ngxh/mL/mg
same,Cmax,[1]; [4],806 (9.9) ng/mL
same,Cmax/dose,[1]; [4],8.06 (9.9) ng/mL/mg
same,tmax,"[1]; Cycle 1, day 1, 100 mg two times per day, n=3, median (min, max)","1.08 (1.08, 2.12) hours"
same,AUC0–8,[1]; [5],8740 (13.6) ngxh/mL
same,AUC0–8/dose,[1]; [5],43.7 (13.6) ngxh/mL/mg
same,Cmax,[1]; [5],2110 (13.6) ng/mL
same,Cmax/dose,[1]; [5],10.5 (13.6) ng/mL/mg
same,tmax,"[1]; Cycle 1, day 1, 200 mg two times per day, n=3, median (min, max)","2.10 (2.07, 3.08) hours"
same,AUC0–8,[1]; [6],"27,700 (21.4) ngxh/mL"
same,AUC0–8/dose,[1]; [6],69.1 (21.4) ngxh/mL/mg
same,Cmax,[1]; [6],7670 (39.6) ng/mL
same,Cmax/dose,[1]; [6],19.2 (39.6) ng/mL/mg
same,tmax,"[1]; Cycle 1, day 1, 400 mg two times per day, n=3, median (min, max)","1.08 (1.07, 1.08) hours"
same,AUC0–8,[1]; [7],"50,400 (7.7) ngxh/mL"
same,AUC0–8/dose,[1]; [7],84.0 (7.7) ngxh/mL/mg
same,Cmax,[1]; [7],"11,700 (24.6) ng/mL"
same,Cmax/dose,[1]; [7],19.6 (24.6) ng/mL/mg
same,tmax,"[1]; Cycle 1, day 1, 600 mg two times per day, n=3, median (min, max)","1.00 (0.97, 1.07) hours"
same,AUC0–8,[1]; [8],"14,600 (85.1) ngxh/mL"
same,AUC0–8/dose,[1]; [8],18.2 (85.1) ngxh/mL/mg
same,Cmax,[1]; [8],2770 (83.6) ng/mL
same,Cmax/dose,[1]; [8],3.47 (83.6) ng/mL/mg
same,tmax,"[1]; Cycle 1, day 1, 800 mg two times per day, n=3, median (min, max)","2.08 (2.07, 4.12) hours"
same,Cpre,[1]; [9],156 (58.2) ng/mL
same,Cpre/dose,[1]; [9],1.56 (58.2) ng/mL/mg
same,Cpre,[1]; [10],96.5 (85.0) ng/mL
same,Cpre/dose,[1]; [10],0.482 (85.0) ng/mL/mg
same,Cpre,[1]; [11],1240 (51.6) ng/mL
same,Cpre/dose,[1]; [11],3.11 (51.6) ng/mL/mg
same,Cpre,[1]; [12],4410 (54.5) ng/mL
same,Cpre/dose,[1]; [12],7.35 (54.5) ng/mL/mg
same,Cpre,[1]; [13],5200 (105.4) ng/mL
same,Cpre/dose,[1]; [13],6.50 (105.4) ng/mL/mg
same,AUC0–8,[1]; [14],4790 (25.4) ngxh/mL
same,AUC0–8/dose,[1]; [14],47.9 (25.4) ngxh/mL/mg
same,Cmax,[1]; [14],975 (34.9) ng/mL
same,Cmax/dose,[1]; [14],9.75 (34.9) ng/mL/mg
same,Cpre,[1]; [14],221 (20.5) ng/mL
same,Cpre/dose,[1]; [14],2.21 (20.5) ng/mL/mg
same,tmax,"[1]; Cycle 1, day 15, 100 mg two times per day, n=3, median (min, max)","3.08 (2.12, 4.13) hour"
same,AUC0–8,[1]; [15],7580 (11.5) ngxh/mL
same,AUC0–8/dose,[1]; [15],37.9 (11.5) ngxh/mL/mg
same,Cmax,[1]; [15],1720 (20.5) ng/mL
same,Cmax/dose,[1]; [15],8.58 (20.5) ng/mL/mg
same,Cpre,[1]; [15],199 (53.9) ng/mL
same,Cpre/dose,[1]; [15],0.997 (53.9) ng/mL/mg
same,tmax,"[1]; Cycle 1, day 15, 200 mg two times per day, n=3, median (min, max)","2.10 (1.00, 6.08) hour"
same,AUC0–8,[1]; [16],"31,500 (28.8) ngxh/mL"
same,AUC0–8/dose,[1]; [16],78.8 (28.8) ngxh/mL/mg
same,Cmax,[1]; [16],6560 (27.4) ng/mL
same,Cmax/dose,[1]; [16],16.4 (27.4) ng/mL/mg
same,Cpre,[1]; [16],1630 (45.7) ng/mL
same,Cpre/dose,[1]; [16],4.08 (45.7) ng/mL/mg
same,tmax,"[1]; Cycle 1, day 15, 400 mg two times per day, n=3, median (min, max)","1.08 (0.50, 3.00) hour"
same,AUC0–8,[1]; [17],"59,500 (12.7) ngxh/mL"
same,AUC0–8/dose,[1]; [17],99.2 (12.7) ngxh/mL/mg
same,Cmax,[1]; [17],"12,100 (2.2) ng/mL"
same,Cmax/dose,[1]; [17],20.2 (2.2) ng/mL/mg
same,Cpre,[1]; [17],3380 (42.4) ng/mL
same,Cpre/dose,[1]; [17],5.63 (42.4) ng/mL/mg
same,tmax,"[1]; Cycle 1, day 15, 600 mg two times per day, n=3, median (min, max)","1.03 (0.93, 2.17) hour"
same,AUC0–8,[1]; [18],"93,200† ngxh/mL"
same,AUC0–8/dose,[1]; [18],116† ngxh/mL/mg
same,Cmax,[1]; [18],"21,100† ng/mL"
same,Cmax/dose,[1]; [18],26.4† ng/mL/mg
same,Cpre,[1]; [18],9810† ng/mL
same,Cpre/dose,[1]; [18],12.3† ng/mL/mg
same,tmax,[1]; [18],2.00† hour
same,Cpre,[1]; [19],128 (67.7) ng/mL
same,Cpre/dose,[1]; [19],1.28 (67.7) ng/mL/mg
same,Cpre,[1]; [20],83.3 ng/mL and 85.2 ng/mL
same,Cpre/dose,[1]; [20],0.417 ng/mL/mg and 0.426 ng/mL/mg
same,Cpre,[1]; [21],957 (72.1) ng/mL
same,Cpre/dose,[1]; [21],2.39 (72.1) ng/mL/mg
same,Cpre,[1]; [22],1910 ng/mL and 2560 ng/mL
same,Cpre/dose,[1]; [22],3.18 ng/mL/mg and 4.27 ng/mL/mg
same,Cpre,[1]; [23],8560† ng/mL
same,Cpre/dose,[1]; [23],10.7† ng/mL/mg
same,tmax,"[1]; across all dose levels on both days 1 and 15, approximately",1 to 3 h
same,M4112 exposure of the 800 mg two times per day cohort,"[1]; cycle 1, day 1",initially lower than that of the other dose groups
same,IDO1 activity inhibited,"[2]; 800 mg two times per day, throughout the dosing interval",Approximately 90%
same,IDO1 inhibition in ex vivo stimulated blood,[2]; across all doses tested,rapid onset of IDO1 inhibition
same,time of maximum IDO1 inhibition,[2]; post-M4112 administration,1 to 4 h
same,dose dependence of IDO1 inhibition,[2]; steady state,trend toward dose-dependent IDO1 inhibition
